# Measurements published in PMC7323501 (Inorganic chemistry, 2019).
# Where two headings read alike, the source gives them in different places.
# How the values were obtained:
# [1] = CCA assay: copper/ascorbate redox cycling, hydroxyl radical production; details: 1 equiv (10 μM) vs copper(II) 10 μM, ascorbate 300 μM, CCA 100 μM, pH 7.4
# Method in brief: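 Cu(II)/ascorbate hydroxyl-radical model in PBS (pH 7.4) with Desferal (1 μM); CuSO4 in water. Addition order is buffer, CCA (100 μM), Desferal, test compound (0.5 equiv = 5 μM or 1 equiv = 10 μM), Cu(II) (10 μM), then ascorbate (300 μM). The read-out is 7-hydroxy-CCA fluorescence (λex 395 nm, λem 450 nm). Triplicate.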
# [2] = DPPH radical scavenging assay; details: 1–1500 μM, MeOH, 30 min, n = 3
# Method in brief: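 Test compound stocks (5 mM, MeOH) were diluted and mixed 1:1 with DPPH stock (150 μM in MeOH), giving final compound 1–1500 μM. Plates were incubated 30 min in the dark at room temperature and read at 516 nm. BHT served as reference antioxidant, and DPPH plus MeOH as the control. Each concentration was run in triplicate, with results normalised to control as % DPPH quenched.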
# [3] = previously shown; cited from earlier work
# [4] = cited from earlier work
# [5] = test system: Nrf2 pathway; details: human blood–brain barrier CMEC/D3 cells; cited from earlier work
# [6] = test system: HT-22 cells; test: Cytoprotection against H2O2 in HT-22 cells, WST-8 assay; assay type: cell-based, mouse; details: then 600 μM H2O2 4 h
# Method in brief: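 HT-22 cells were pretreated with or without test compound (0.1–100 μM) for 24 h, then exposed to 600 μM H2O2 for 4 h. Viability was read by WST-8 reduction (2 h incubation, A450). Values are mean ± SD, n = 6, and significance was tested against the H2O2-only group.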
# [7] = ABTS radical reactivity
# [8] = test system: Nrf2; test: Nrf2 expression by Western blot in HT-22 cells; assay type: cell-based, mouse; details: HT-22, 1 μM, 24 h
compound,measurement,setting,value
"CCN(CC)Cc1cccc(CN(CC)CC)n1 [2,6-bis[(diethylamino)methyl]pyridine]",inhibition of CCA conversion to fluorescent hydroxy-CCA,[1],failed to give any indication of the prevention of copper redox cycling
"Cc1cc(C(C)(C)C)c(O)c(C(C)(C)C)c1 [BHT, 2,6-Di-tert-butyl-4-methylphenol, reference compound]",DPPH^• radical scavenging response,[2],rapid decrease in the DPPH^• absorbance band
c1cc2nc(c1)CNCCNCCNC2 [L1],DPPH^• radical scavenging activity,[3],lack of radical scavenging activity
same,log K1^H,"[4]; I = 0.15 M NaCl, T = 298 K",11.37
same,log K2^H,"[4]; I = 0.15 M NaCl, T = 298 K",8.22
same,log K3^H,"[4]; I = 0.15 M NaCl, T = 298 K",1.61
same,pI,"[4]; I = 0.15 M NaCl, T = 298 K",>11.37
Oc1cc2nc(c1)CNCCNCCNC2 [L2],log K1^H,"[4]; I = 0.15 M NaCl, T = 298 K",11.56
same,log K2^H,"[4]; I = 0.15 M NaCl, T = 298 K",9.05
same,log K3^H,"[4]; I = 0.15 M NaCl, T = 298 K",5.45
same,log K4^H,"[4]; I = 0.15 M NaCl, T = 298 K",1.68
same,pI,"[4]; I = 0.15 M NaCl, T = 298 K",10.31
same,Nrf2 pathway activation,[5],could activate the Nrf2 pathway
same,cell viability after H2O2,"[6]; HT-22, 1 μM pretreatment 24 h, mean ± SD, n = 6",70.1 ± 9.8%
same,cell viability after H2O2,"[6]; HT-22, 0.1, 10 and 100 μM pretreatment 24 h",did not improve the cell viability
same,DPPH^• radical scavenging response,[2],strong response
same,reactivity with ABTS,[7],little to no reactivity
same,expression level of Nrf2,[8],significantly increase the expression level of Nrf2
"C1CNCCNCCNCCN1 [cyclen, reference compound]",log K1^H,[4]; I = 0.15 M NaClO4,10.66
same,log K2^H,[4]; I = 0.15 M NaClO4,9.69
same,log K3^H,[4]; I = 0.15 M NaClO4,1.41
same,pI,[4]; I = 0.15 M NaClO4,> 10.66
